Source: ChEMBL document CHEMBL1131142 (J Med Chem, 1998)
Active and inactive are the calls of the source. The calls are words filed in the database; no cut-off is given here.

Tests used:
[1] = biological target: Aldo-keto reductase family 1 member B1 (Sus scrofa, UniProt P80276); experiment: In vitro inhibitory activity against aldose reductase in porcine lens.
Procedure, shortened: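 Partially purified porcine lens AR: lens homogenate in 250 mM phosphate pH 7.4 with 2 mM mercaptoethanol, 20000g supernatant, 40-60% ammonium sulfate cut. Assay mix: 100 mM phosphate pH 6.5, 0.2 mM NADPH, 1.5 mM DL-glyceraldehyde, 0.4 M Li2SO4, 7.0 mU/mL enzyme; 37 °C; A340 decrease over 1 min. IC50 read graphically from log concentration-inhibition curve.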

[2] = system: Rattus norvegicus; experiment: Tested in vivo for inhibition of sorbital accumulation in the sciatic nerve of streptozotocin- induced diabetic rat; % Inhibition at 30 mg/kg; type: functional
[3] = system: Rattus norvegicus; experiment: Compound tested in vivo for inhibition of sorbital accumulation in the sciatic nerve of streptozotocin- induced diabetic rat at 100 mg/kg; type: functional
[4] = organism: Rattus norvegicus; experiment: Dose required for inhibition of sorbital accumulation in the sciatic nerve of streptozotocin- induced diabetic rat.; type: functional
Procedure, shortened: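 Oral dosing of streptozotocin-diabetic rats once daily for 5 days; sciatic nerve taken 4 h after final dose. Nerve sorbitol assayed fluorometrically via sorbitol dehydrogenase-generated NADH (ex 365/em 430 nm).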

[5] = system: Rattus norvegicus; experiment: Compound tested in vivo for inhibition of sorbital accumulation in the sciatic nerve of streptozotocin- induced diabetic rat; No significant inhibition at 1 mg/kg; type: functional, organism-based; parameters: dose 1 mg/kg
[6] = system: Rattus norvegicus; experiment: Compound tested in vivo for inhibition of sorbital accumulation in the sciatic nerve of streptozotocin- induced diabetic rat; No significant inhibition at 30 mg/kg; type: functional, organism-based; parameters: dose 30 mg/kg
[7] = system: Rattus norvegicus; experiment: Tested in vivo for inhibition of sorbital accumulation in the sciatic nerve of streptozotocin- induced diabetic rat; % Inhibition at 100 mg/kg; type: functional
[8] = system: Rattus norvegicus; experiment: Compound tested in vivo for inhibition of sorbital accumulation in the sciatic nerve of streptozotocin- induced diabetic rat; % Inhibition at 1 mg/Kg; type: functional
[9] = system: Rattus norvegicus; experiment: Tested in vivo for inhibition of sorbital accumulation in the sciatic nerve of streptozotocin- induced diabetic rat;NS=No significant inhibition at 100 mg/kg; type: functional, organism-based; parameters: dose 100 mg/kg
[10] = system: Rattus norvegicus; experiment: Compound tested for inhibition of sorbital accumulation in the sciatic nerve of streptozotocin- induced diabetic rat; % Inhibition at 1 mg/kg; type: functional
[11] = system: Rattus norvegicus; experiment: Compound tested in vivo for inhibition of sorbital accumulation in the sciatic nerve of streptozotocin- induced diabetic rat; No significant inhibition at 100 mg/kg; type: functional, organism-based; parameters: dose 100 mg/kg

| SMILES | IC50 [1] [nM] | inhibition in vivo at 30 mg/kg [2] [%] | further results |
| --- | --- | --- | --- |
| O=C1CC2(C(=O)N1)C(=O)N(CCc1ccccc1)C(=O)c1cccn12 (configuration not stated) | 270 | 15.3 |  |
| Nc1ccc(CN2C(=O)c3cccn3C3(CC(=O)NC3=O)C2=O)cc1 (configuration not stated) | 140 | 33.4 |  |
| O=C(O)CCC1C(=O)N(Cc2ccc(Cl)c(Cl)c2)C(=O)c2cccn21 (configuration not stated) | 132 |  | inhibition in vivo at 100 mg/kg [3]: 17.2% |
| O=C1CC2(C(=O)N1)C(=O)N(Cc1cccc(Cl)c1)C(=O)c1cccn12 (configuration not stated) | 35 | 99.4 | ED50 [4]: 3.8 mg/kg/day |
| O=C1CC2(C(=O)N1)C(=O)N(Cc1ccc(Br)cc1)C(=O)c1cccn12 (configuration not stated) |  | 108 | ED50 [4]: 0.48 mg/kg/day |
| COc1ccc(CN2C(=O)c3cccn3C3(CC(=O)NC3=O)C2=O)cc1 (configuration not stated) |  | 46.7 |  |
| O=C1CC2(C(=O)N1)C(=O)N(Cc1ccc(Br)cc1F)C(=O)c1cc(Br)c(Br)n12 (configuration not stated) | 52 |  | inhibition [5]: inactive |
| COc1ccc(CN2C(=O)c3cccn3C3(CC(=O)NC3=O)C2=O)c(OC)c1 (configuration not stated) | 350 |  | inhibition [6]: inactive |
| O=C1CC2(C(=O)N1)C(=O)N(Cc1ccc(Br)cc1F)C(=O)c1ccc(Br)n12 (configuration not stated) |  |  | inhibition [5]: inactive |
| O=C1CC2(C(=O)N1)C(=O)N(Cc1cccc(Br)c1)C(=O)c1cccn12 (configuration not stated) |  | 102 |  |
| CN1CC(=O)n2cccc2C1=O | 7500 |  | inhibition in vivo at 100 mg/kg [7]: 55.7% |
| O=C1CC2(C(=O)N1)C(=O)N(c1ccccc1)C(=O)c1cccn12 (configuration not stated) | 200 | 27.2 |  |
| CC(=O)c1cc2n(c1)C1(CC(=O)NC1=O)C(=O)N(Cc1ccc(Br)cc1F)C2=O (configuration not stated) | 210 |  | inhibition in vivo at 1 mg/kg [8]: 26.6% |
| O=C(O)CCC1C(=O)N(Cc2ccc(Br)cc2F)C(=O)c2cccn21 (configuration not stated) | 803 |  | inhibition [9]: inactive |
| O=C(O)CC1C(=O)N(Cc2ccc(Br)cc2F)C(=O)c2cccn21 (configuration not stated) | 165 |  | inhibition [9]: inactive |
| CN1C(=O)c2cccn2C2(CC(=O)NC2=O)C1=O (configuration not stated) | 280 | 51.2 |  |
| O=C1CC2(C(=O)N1)C(=O)N(Cc1ccccc1Br)C(=O)c1cccn12 (configuration not stated) |  | 82.6 |  |
| CN1C(=O)c2cccn2C(CC(=O)O)C1=O (configuration not stated) | > 10000 |  | inhibition in vivo at 100 mg/kg [7]: 12.8% |
| O=C1CC2(C(=O)N1)C(=O)N(Cc1ccccc1)C(=O)c1cccn12 (configuration not stated) |  | 69.1 |  |
| O=C1C[C@]2(C(=O)N1)C(=O)N(Cc1ccc(Br)cc1F)C(=O)c1cccn12 | 190 |  | ED50 [4]: > 100 mg/kg/day |
| O=C1CC2(C(=O)N1)C(=O)N(Cc1ccc(F)cc1F)C(=O)c1cccn12 (configuration not stated) |  | 98 | ED50 [4]: 5.4 mg/kg/day |
| O=C1CC2(C(=O)N1)C(=O)N(Cc1ccc(Br)cc1F)C(=O)c1cc(Cl)cn12 (configuration not stated) |  |  | inhibition in vivo at 1 mg/kg [8]: 23% |
| COc1ccc2c(C(=S)N(C)CC(=O)O)cccc2c1C(F)(F)F [TOLRESTAT] | 15 |  | ED50 [4]: 26.7 mg/kg/day |
| O=C1CC2(C(=O)N1)C(=O)N(Cc1ccc(F)cc1)C(=O)c1cccn12 (configuration not stated) |  | 58.8 |  |

| SMILES | IC50 [1] [nM] | inhibition in vivo at 30 mg/kg [2] [%] | further results |
| --- | --- | --- | --- |
| O=C1CC2(C(=O)N1)C(=O)N(Cc1ccc([N+](=O)[O-])cc1)C(=O)c1cccn12 (configuration not stated) |  | 102 | ED50 [4]: 10.8 mg/kg/day |
| O=C1C[C@@]2(C(=O)N1)C(=O)N(Cc1ccc(Br)cc1F)C(=O)c1cccn12 | 15 |  | ED50 [4]: 0.18 mg/kg/day |
| CC(C)N1C(=O)c2cccn2C(CC(=O)O)C1=O (configuration not stated) | > 10000 |  | inhibition in vivo at 100 mg/kg [7]: 12.9% |
| O=C1CC2(C(=O)N1)C(=O)NC(=O)c1cccn12 (configuration not stated) | 630 | 33.2 |  |
| CN1C(=O)c2cccn2C(CCC(=O)O)C1=O (configuration not stated) | > 10000 |  | inhibition [9]: inactive |
| CN(CC(=O)O)C(=O)c1ccc[nH]1 | 5000 |  | inhibition in vivo at 100 mg/kg [7]: 23.7% |
| CC(C)N1C(=O)c2cccn2C(CCC(=O)O)C1=O (configuration not stated) | > 10000 |  | inhibition [9]: inactive |
| O=C1CC2(C(=O)N1)C(=O)N(Cc1ccc(Br)cc1F)C(=O)c1cccn12 (configuration not stated) | 45 | 115 | ED50 [4]: 0.3 mg/kg/day; inhibition in vivo at 1 mg/kg [10]: 105% |
| O=C1CC2(C(=O)N1)C(=O)N(Cc1ccc(Cl)cc1F)C(=O)c1cccn12 (configuration not stated) |  | 110 | ED50 [4]: 0.74 mg/kg/day |
| O=C1CC2(C(=O)N1)C(=O)N(Cc1ccc(Br)cc1F)C(=O)c1cc(Br)cn12 (configuration not stated) |  |  | inhibition in vivo at 1 mg/kg [8]: 28.8% |
| O=C1CC2(C(=O)N1)C(=O)N(Cc1ccc(Cl)c(Cl)c1)C(=O)c1cccn12 (configuration not stated) |  | 112 | ED50 [4]: 0.6 mg/kg/day |
| Cc1ccc(CN2C(=O)c3cccn3C3(CC(=O)NC3=O)C2=O)cc1 (configuration not stated) |  | 65.8 |  |
| O=C(O)CC1C(=O)N(Cc2ccc(Cl)c(Cl)c2)C(=O)c2cccn21 (configuration not stated) | 131 |  | inhibition [11]: inactive |
| O=C(O)CCC1C(=O)NC(=O)c2cccn21 (configuration not stated) | > 10000 |  | inhibition [9]: inactive |
| COC(=O)CN(C)C(=O)c1ccc[nH]1 | > 10000 |  | inhibition in vivo at 100 mg/kg [7]: 38% |
| O=C(O)Cc1nn(Cc2ccc(Br)cc2F)c(=O)c2ccccc12 [PONALRESTAT] | 21 |  | ED50 [4]: 11 mg/kg/day |
| O=C1CC2(C(=O)N1)C(=O)N(Cc1ccc(C(F)(F)F)cc1)C(=O)c1cccn12 (configuration not stated) |  | 88.4 |  |
| O=C(O)CC1C(=O)NC(=O)c2cccn21 (configuration not stated) | > 10000 |  | inhibition in vivo at 100 mg/kg [7]: 12.5% |
| O=C1CC2(C(=O)N1)C(=O)N(Cc1ccc(Cl)cc1)C(=O)c1cccn12 (configuration not stated) | 38 | 105 | ED50 [4]: 1.5 mg/kg/day |
| O=C1CC2(C(=O)N1)C(=O)N(Cc1ccccc1F)C(=O)c1cccn12 (configuration not stated) |  | 98 | ED50 [4]: 1.3 mg/kg/day |
| O=C1CC2(C(=O)N1)C(=O)N(Cc1ccc(Br)cc1F)C(=O)c1ccc(Cl)n12 (configuration not stated) |  |  | inhibition in vivo at 1 mg/kg [8]: 20.2% |
| COc1ccc(CN2C(=O)c3cccn3C3(CC(=O)NC3=O)C2=O)cc1OC (configuration not stated) |  |  | inhibition [6]: inactive |
| O=C1CC2(C(=O)N1)C(=O)N(Cc1ccccc1Cl)C(=O)c1cccn12 (configuration not stated) | 37 | 97 | ED50 [4]: 5.8 mg/kg/day |
